For assay [1], the target named is T1, Melatonin receptor type 1B (Homo sapiens, UniProt P49286).
T1 sequence (P49286 whole entry): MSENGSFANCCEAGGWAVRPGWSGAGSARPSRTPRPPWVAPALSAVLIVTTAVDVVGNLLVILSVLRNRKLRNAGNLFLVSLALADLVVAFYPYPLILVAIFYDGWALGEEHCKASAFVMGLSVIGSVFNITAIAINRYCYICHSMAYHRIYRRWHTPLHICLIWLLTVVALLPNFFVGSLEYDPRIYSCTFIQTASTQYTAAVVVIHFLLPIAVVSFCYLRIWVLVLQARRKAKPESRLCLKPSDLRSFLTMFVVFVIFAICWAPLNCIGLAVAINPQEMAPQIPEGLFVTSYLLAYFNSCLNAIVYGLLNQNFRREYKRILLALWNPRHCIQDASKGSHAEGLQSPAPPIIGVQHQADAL
Description: Binding affinity for melatonin receptor type 1B, expressed in HEK293 cells (2-[125I]iodomelatonin is used as radioligand). It is filed as cell-based.

Assay [2] addresses Melatonin receptor type 1A (Homo sapiens, UniProt P48039). Description: Binding affinity for human melatonin receptor type 1A, expressed in HEK293 cells (2-[125I]iodomelatonin is used as radioligand). The format is cell-based.
The next assay deals with Melatonin receptor (Gallus gallus, UniProt P49288+P51050+P49285). Description: Binding affinity is evaluated for chicken brain melatonin receptor using 2-[125I]iodomelatonin as radioligand.
Assay [3] is described as follows: Melanophore aggregation of the dermal melanocytes of Xenopus laevis tadpoles. The format is functional.
Assay [4] can be described thus: Melanophore aggregation of the dermal melanocytes of Xenopus laevis tadpoles with regard to melatonin (=1). It is filed as functional.
The nature of assay [5]: compound is evaluated for melanophore aggregation of the dermal melanocytes of Xenopus laevis tadpoles with regard to melatonin (=1). It is filed as functional.
Assay [6] can be described thus: Percentage of maximum effect observed with regard to that of melatonin (100%). The format is functional. An outline of the steps: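 Tadpole skin-lightening assay (melanophore index, 5 concentrations, 15 min exposure).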

In general, Ki refers to the dissociation constant of the complex between target and ligand, obtained from inhibition or displacement. A high value points to a looser hold on the target. A word on the EC50: it is the concentration giving half of the maximal effect. Low readings indicate higher potency in that assay, high ones lower potency in that assay.

The structures appear in SMILES notation.

Melatonin receptor type 1A, sequence (P48039 whole entry): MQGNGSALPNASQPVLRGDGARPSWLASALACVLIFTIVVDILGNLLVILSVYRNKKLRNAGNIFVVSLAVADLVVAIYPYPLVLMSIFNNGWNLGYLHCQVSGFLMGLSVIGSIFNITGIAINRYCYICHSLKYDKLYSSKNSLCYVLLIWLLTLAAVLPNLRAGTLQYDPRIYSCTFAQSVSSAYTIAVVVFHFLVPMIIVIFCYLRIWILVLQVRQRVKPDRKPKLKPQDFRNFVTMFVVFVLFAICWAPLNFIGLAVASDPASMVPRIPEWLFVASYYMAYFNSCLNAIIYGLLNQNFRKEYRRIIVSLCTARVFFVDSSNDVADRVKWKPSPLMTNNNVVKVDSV

In the case of `COc1ccc2cccc3c2c1CCC3CNC(=O)C1CC1` (configuration not stated), the Ki in assay [1] was determined as 0.79 nM; in assay [2], 0.95 nM; at Melatonin receptor it was 4.6 nM.
Regarding `CCCC(=O)NCC1CCc2c(OC)ccc3ccc(OC)c1c23` (single isomer, unassigned; (-)), the Ki on Melatonin receptor came to 0.034 nM.
Same read-out and setting: to `CCCC(=O)NCC1CCc2c(OC)ccc3ccc(OC)c1c23` (single isomer, unassigned; (+)) belongs 0.31 nM.
On to `CCCC(=O)NCC1CCc2cccc3ccc(OC)c1c23` (configuration not stated), for which the Ki in assay [1] stood at 0.069 nM; in assay [2] it was 0.008 nM; on Melatonin receptor, 0.02 nM. Further, the concentration for a half-maximal effect (EC50) in assay [3] is 0.08 nM. This compound came in with a Potency in assay [4] of 84.8.
Regarding `CCC(=O)NCCC1CCc2c(OC)ccc3cccc1c23` (configuration not stated), the results for the Ki (in assay [1]; in assay [2]; at Melatonin receptor) were 4.03 nM, 2.08 nM and 31.7 nM, respectively.
For `CCC(=O)NCC1Cc2cccc3ccc(OC)c1c23` (configuration not stated), in that order: 0.085 nM, 0.1 nM and 0.9 nM.
With `CCCC(=O)NCCC1CCc2cccc3ccc(OC)c1c23` (configuration not stated), the Ki on Melatonin receptor came out at 0.43 nM.
Consider `CCCC(=O)NCC1CCc2c(OC)ccc3cccc1c23` (stereo in doubt; 13c), for which the Ki was 0.11 nM in assay [1], 0.45 nM in assay [2] and 0.36 nM at Melatonin receptor. In addition, the EC50 in assay [3] was determined as 1.61 nM. In assay [5], this compound had a Potency of 13.3.
`CC(=O)NCC1Cc2cccc3cccc1c23` (configuration not stated): the Ki came out at 0.51 nM in assay [1], 4.24 nM in assay [2] and 36.1 nM on Melatonin receptor. For the same compound, in assay [3], the EC50 is above 1000 nM. The same compound showed an Effect in assay [6] below 50%.
As to `COc1ccc2cccc3c2c1C(CNC(C)=O)C3` (configuration not stated), the results for the Ki (in assay [1]; in assay [2]; on Melatonin receptor) were 0.12 nM, 0.12 nM and 2.95 nM, respectively. In assay [3], this compound gave an EC50 of 5.08 nM. Further, in assay [4], the Potency came out at 1.33.
In the case of `CCCC(=O)NCC1Cc2cccc3cccc1c23` (configuration not stated), the inhibition constant Ki came out at 0.093 nM in assay [1], 0.79 nM in assay [2] and 4.3 nM on Melatonin receptor. In assay [3], the half-maximal effective concentration (EC50) is 26 nM. In assay [6], this compound showed an Effect below 50%.
Take `CCC(=O)NCCC1Cc2cccc3cccc1c23` (configuration not stated): the Ki was 1.86 nM in assay [1], 4.34 nM in assay [2] and 101.8 nM on Melatonin receptor.
Consider `COc1ccc2cccc3c2c1C(CNC(=O)C1CC1)C3` (configuration not stated), for which the inhibitory constant (Ki) was determined as 0.31 nM in assay [1], 1.32 nM in assay [2] and 3.8 nM on Melatonin receptor.
For `CCCC(=O)NCCC1Cc2cccc3ccc(OC)c1c23` (configuration not stated), in that order: 0.34 nM, 0.37 nM and 2.4 nM.
On to `COc1ccc2cccc3c2c1CCC3CNC(C)=O` (configuration not stated), for which the inhibition constant (Ki) in assay [1] was 0.41 nM; in assay [2], 0.8 nM; on Melatonin receptor it was 0.9 nM. Moreover, a half-maximal effect in assay [3] (EC50) was put at 57.8 nM. The compound further came in with a Potency in assay [4] of 0.11.
For `COc1ccc2cccc3c2c1C(CCNC(=O)C1CC1)C3` (configuration not stated), the inhibition constant (Ki) in assay [1] came to 41.8 nM; in assay [2] it was 10 nM; at Melatonin receptor, 97.1 nM.
With `CCCC(=O)NCC1CCc2cccc3cccc1c23` (configuration not stated), the Ki was determined as 0.18 nM in assay [1] and 3.2 nM on Melatonin receptor.
For `CCCC(=O)NCCC1CCc2c(OC)ccc3cccc1c23` (configuration not stated), on Melatonin receptor, the inhibition constant Ki is reported as 28.1 nM.
Regarding `COc1ccc2ccc(OC)c3c2c1CCC3CNC(=O)C1CC1` (configuration not stated), the values for the Ki (in assay [1]; in assay [2]; on Melatonin receptor) were 0.26 nM, 0.026 nM and 0.13 nM, respectively.
`COc1ccc2cccc3c2c1C(CCNC(C)=O)CC3` (configuration not stated): the inhibitory constant (Ki) is 0.39 nM in assay [1], 0.1 nM in assay [2] and 24.4 nM at Melatonin receptor. Also, in assay [3], the response was half-maximal at 428 nM (EC50). In assay [4], this compound had a Potency of 0.007.
`COc1ccc2cccc(CCNC(C)=O)c2c1` [AGOMELATINE] came in with an EC50 in assay [3] of 0.53 nM. The compound further had a Potency in assay [4] of 0.8.
As to `CCCC(=O)NCC1CCc2c(OC)ccc3cccc1c23` (stereo in doubt; 13c (+)), the Ki was determined as 4.07 nM in assay [1], 2.9 nM in assay [2] and 21.7 nM at Melatonin receptor.
For `CCCC(=O)NCC1Cc2cccc3ccc(OC)c1c23` (single isomer, unassigned; (+)), in that order: 7.4 nM, 3.9 nM and 4.3 nM.
For the compound `O=C(NCCC1Cc2cccc3cccc1c23)C1CC1` (configuration not stated), the results for the Ki (in assay [1]; in assay [2]; on Melatonin receptor) were 16.2 nM, 6.48 nM and 399 nM, respectively.
For `CCC(=O)NCC1CCc2c(OC)ccc3ccc(OC)c1c23` (configuration not stated), in that order: 0.153 nM, 0.012 nM and 0.011 nM.
As for `CCCC(=O)NCC1Cc2cccc3ccc(OC)c1c23` (stereo in doubt; 20c), the results for the Ki (in assay [1]; in assay [2]; on Melatonin receptor) were 0.35 nM, 0.37 nM and 0.16 nM, respectively. In assay [3], this compound came in with an EC50 of 0.46 nM. For the same compound, the Potency in assay [4] turned out to be 14.7.
On to `O=C(NCC1Cc2cccc3cccc1c23)C1CC1` (configuration not stated), for which the Ki in assay [1] is 0.57 nM; in assay [2], 1.06 nM; on Melatonin receptor, 40.5 nM.
As to `CCCC(=O)NCC1CCc2c(OC)ccc3ccc(OC)c1c23` (stereo in doubt; 15c), the Ki in assay [1] is 0.1 nM; in assay [2], 0.016 nM; on Melatonin receptor, 0.07 nM. The compound further displayed a concentration for a half-maximal effect (EC50) in assay [3] of 0.004 nM. Besides, in assay [4], the Potency turned out to be 1697.
On to `COc1ccc2cccc3c2c1CCC3CCNC(C)=O` (configuration not stated), for which the inhibition constant (Ki) stood at 11.8 nM in assay [1], 8.9 nM in assay [2] and 145 nM at Melatonin receptor. For the same compound, the concentration for a half-maximal effect (EC50) in assay [3] is above 1000 nM. Moreover, in assay [6], the Effect was 50%.
For the compound `CCC(=O)NCCC1Cc2cccc3ccc(OC)c1c23` (configuration not stated), the inhibition constant Ki worked out at 0.24 nM in assay [1], 0.22 nM in assay [2] and 4.75 nM at Melatonin receptor.
For `CCC(=O)NCCC1CCc2c(OC)ccc3ccc(OC)c1c23` (configuration not stated), in that order: 0.55 nM, 0.07 nM and 0.8 nM.
For `CCCC(=O)NCCC1Cc2cccc3cccc1c23` (configuration not stated), in that order: 1.86 nM, 6.41 nM and 73.7 nM.
`CCCC(=O)NCC1CCc2c(OC)ccc3cccc1c23` (single isomer, unassigned; (-)): the Ki was found to be 0.068 nM in assay [1], 0.11 nM in assay [2] and 0.8 nM at Melatonin receptor.
For `CCC(=O)NCC1CCc2c(OC)ccc3cccc1c23` (configuration not stated), in that order: 0.13 nM, 0.19 nM and 0.7 nM.
Take `CC(=O)NCCC1Cc2cccc3cccc1c23` (configuration not stated): the Ki in assay [1] worked out at 3.83 nM; in assay [2] it was 6.5 nM; on Melatonin receptor it was 123.3 nM. In assay [3], this compound came in with an EC50 above 1000 nM. The compound further gave an Effect in assay [6] below 50%.
In the case of `COc1ccc2ccc(OC)c3c2c1CCC3CCNC(=O)C1CC1` (configuration not stated), the Ki in assay [1] amounted to 1.59 nM; in assay [2] it was 0.66 nM; at Melatonin receptor, 11.2 nM.
For `CCC(=O)NCC1Cc2cccc3cccc1c23` (configuration not stated), in that order: 0.22 nM, 2.65 nM and 14.3 nM.
For the compound `COc1ccc2cccc3c2c1C(CCNC(C)=O)C3` (configuration not stated), the inhibition constant Ki in assay [1] turned out to be 0.59 nM; in assay [2] it was 0.41 nM; on Melatonin receptor, 2.7 nM. For the same compound, in assay [3], the EC50 is above 1000 nM. This compound also came in with an Effect in assay [6] of 50%.
Regarding `CCCC(=O)NCCC1CCc2c(OC)ccc3ccc(OC)c1c23` (configuration not stated), the inhibition constant (Ki) in assay [1] was found to be 0.19 nM; in assay [2], 0.057 nM; at Melatonin receptor, 0.14 nM. Moreover, in assay [3], the EC50 worked out at 0.18 nM. In addition, in assay [4], the Potency is listed as 37.7.
For the compound `COc1ccc2ccc(OC)c3c2c1CCC3CNC(C)=O` (configuration not stated), the Ki in assay [1] was 0.145 nM; in assay [2] it was 0.015 nM; at Melatonin receptor, 0.054 nM. In addition, the EC50 in assay [3] worked out at 0.025 nM. For the same compound, in assay [4], the Potency was determined as 271.6.
For `COc1ccc2cccc3c2c1C(CNC(C)=O)CC3` (configuration not stated), in that order: 0.094 nM, 0.01 nM, 0.04 nM, 0.1 nM and 67.9.
As to `CC(=O)NCC1CCc2cccc3cccc1c23` (configuration not stated), the inhibitory constant (Ki) turned out to be 0.22 nM in assay [1], 1.2 nM in assay [2] and 5.5 nM on Melatonin receptor.
For `CCCC(=O)NCC1Cc2cccc3ccc(OC)c1c23` (single isomer, unassigned; (-)), in that order: 0.034 nM, 0.03 nM and 0.15 nM.
On to `COc1ccc2ccc(OC)c3c2c1CCC3CCNC(C)=O` (configuration not stated), for which the Ki is 0.55 nM in assay [1], 0.2 nM in assay [2] and 3.6 nM at Melatonin receptor. The compound further returned a concentration for a half-maximal effect (EC50) in assay [3] of 2.65 nM. Besides, in assay [4], the Potency was 2.5.
Turning to `COc1ccc2cccc3c2c1CCC3CCNC(=O)C1CC1` (configuration not stated), the Ki in assay [1] is 13.2 nM; in assay [2], 1.89 nM; at Melatonin receptor, 43.4 nM.
